Measurements as given in ChEMBL document CHEMBL2396604, “Synthesis and structure activity relationship of tetrahydroisoquinoline-based potentiators of GluN2C and GluN2D containing N-methyl-D-aspartate receptors” (J Med Chem, 2013).
Activity calls are given as the source filed them. The rule behind the calls is not given here.

Key:
Assay type in all cases: cell-based
BHK [1] = test: Activity at GluN1/GluN2C receptor in hamster BHK cells assessed as effect on NMDA-induced response up to 6 hrs by Fluo-4 dye-based fluorescence assay; conditions: Mesocricetus auratus
[2] = target: Ionotropic glutamate receptor NMDA 1/2D (Rattus norvegicus) (UniProt P35439+Q62645); test: Activity at rat recombinant GluN1/GluN2D receptor expressed in Xenopus oocytes assessed as potentiation of 0.3 uM glycine/0.1 uM glutamate-induced activation at 10 uM by two-electrode voltage clamp technique relative to control; conditions: Oocyte
BHK [3] = test: Activity at GluN1/GluN2C receptor in hamster BHK cells assessed as effect on NMDA-induced response after 24 hrs by Fluo-4 dye-based fluorescence assay; conditions: Mesocricetus auratus
[4] = target: Glutamate receptor ionotropic, kainate 2 (Rattus norvegicus) (UniProt P42260); test: Activity at rat recombinant GluK2 receptor expressed in Xenopus oocytes assessed as effect on glutamate-induced response by two-electrode voltage clamp technique; conditions: Oocyte
Summary of the method: (§1)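 Oocytes injected with 1–5 ng cRNA, kept in Barth's solution at 15°C for 2–5 days. Clamped at -40 mV in 90 NaCl, 1.0 KCl, 0.5 BaCl₂, 0.005 EDTA, 10 HEPES (mM), pH 7.4, 23°C. Receptors activated by 100 µM glutamate with compound co-applied. GluK2 oocytes pretreated with 10 µM concanavalin A for 10 min. DMSO 0.05–0.5% final.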

[5] = target: Glutamate receptor 1 (Rattus norvegicus) (UniProt P19490); test: Activity at rat recombinant GluA1 receptor expressed in Xenopus oocytes assessed as effect on glutamate-induced response by two-electrode voltage clamp technique; conditions: Oocyte; summary of the method: as §1
Chain of Glutamate receptor 1 (Rattus norvegicus) (P19490 whole entry): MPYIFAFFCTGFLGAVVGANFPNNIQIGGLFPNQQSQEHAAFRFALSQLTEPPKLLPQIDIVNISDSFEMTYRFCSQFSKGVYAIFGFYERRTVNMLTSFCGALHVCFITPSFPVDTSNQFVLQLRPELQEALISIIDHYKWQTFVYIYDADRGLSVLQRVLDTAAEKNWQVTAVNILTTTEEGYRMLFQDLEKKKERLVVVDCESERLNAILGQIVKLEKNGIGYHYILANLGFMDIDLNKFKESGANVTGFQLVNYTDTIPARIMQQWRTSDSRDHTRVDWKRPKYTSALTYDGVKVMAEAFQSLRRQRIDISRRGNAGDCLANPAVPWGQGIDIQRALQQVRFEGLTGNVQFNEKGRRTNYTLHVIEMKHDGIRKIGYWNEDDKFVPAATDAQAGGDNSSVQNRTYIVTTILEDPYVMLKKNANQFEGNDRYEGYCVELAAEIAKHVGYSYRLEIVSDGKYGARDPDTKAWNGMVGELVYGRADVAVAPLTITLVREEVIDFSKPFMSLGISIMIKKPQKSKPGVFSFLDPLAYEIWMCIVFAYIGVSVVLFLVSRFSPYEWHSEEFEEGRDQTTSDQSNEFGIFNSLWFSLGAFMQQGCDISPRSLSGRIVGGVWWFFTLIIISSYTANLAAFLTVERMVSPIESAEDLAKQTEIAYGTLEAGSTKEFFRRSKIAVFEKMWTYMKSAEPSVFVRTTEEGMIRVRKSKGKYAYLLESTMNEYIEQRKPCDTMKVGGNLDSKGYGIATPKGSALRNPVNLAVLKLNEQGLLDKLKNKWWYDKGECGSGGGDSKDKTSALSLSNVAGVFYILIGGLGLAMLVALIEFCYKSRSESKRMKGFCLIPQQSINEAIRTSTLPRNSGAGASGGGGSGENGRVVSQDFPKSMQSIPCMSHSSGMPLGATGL

Chain of Glutamate receptor ionotropic, kainate 2 (Rattus norvegicus) (P42260 whole entry): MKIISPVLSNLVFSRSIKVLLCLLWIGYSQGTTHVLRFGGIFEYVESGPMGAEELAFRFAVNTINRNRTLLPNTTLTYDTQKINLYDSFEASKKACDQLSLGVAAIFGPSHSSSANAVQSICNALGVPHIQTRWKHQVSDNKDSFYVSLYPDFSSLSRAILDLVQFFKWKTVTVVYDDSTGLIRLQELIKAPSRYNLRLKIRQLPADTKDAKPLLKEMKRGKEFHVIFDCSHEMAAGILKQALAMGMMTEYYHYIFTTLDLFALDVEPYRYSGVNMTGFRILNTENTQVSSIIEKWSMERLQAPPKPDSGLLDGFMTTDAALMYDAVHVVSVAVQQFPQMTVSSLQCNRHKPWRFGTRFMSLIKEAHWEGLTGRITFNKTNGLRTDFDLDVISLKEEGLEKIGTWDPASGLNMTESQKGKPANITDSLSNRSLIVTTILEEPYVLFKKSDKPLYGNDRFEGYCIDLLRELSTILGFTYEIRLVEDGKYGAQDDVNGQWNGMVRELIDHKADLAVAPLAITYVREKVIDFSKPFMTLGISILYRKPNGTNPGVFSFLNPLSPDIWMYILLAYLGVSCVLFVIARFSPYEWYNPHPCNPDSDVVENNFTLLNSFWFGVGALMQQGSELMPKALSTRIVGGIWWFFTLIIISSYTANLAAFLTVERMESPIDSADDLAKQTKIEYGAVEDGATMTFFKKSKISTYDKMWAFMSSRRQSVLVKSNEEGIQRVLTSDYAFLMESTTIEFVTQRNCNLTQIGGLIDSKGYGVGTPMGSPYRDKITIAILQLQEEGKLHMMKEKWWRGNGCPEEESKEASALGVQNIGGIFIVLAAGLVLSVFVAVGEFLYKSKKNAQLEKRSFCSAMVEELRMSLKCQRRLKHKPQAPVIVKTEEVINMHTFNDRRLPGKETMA

COc1ccc(OCC2c3cc(OC)c(OC)cc3CCN2C(=O)c2cccc(Cl)c2)cc1 (racemic)
Activity (BHK [1]): Active
Activity [2]: 353%
Activity (BHK [3]): inactive
Activity [4]: inactive
Activity [5]: inactive
